Measured values as given in ChEMBL document CHEMBL1122823, “Synthesis and receptor-binding affinity of fluorotamoxifen, a possible estrogen-receptor imaging agent” (J Med Chem, 1985).
Values joined by “and” are separate entries in the source; they are usually repeats but may differ in a detail not shown here. Identical values can stand only once.

Key:
[1] = target: T1, Estrogen receptor (Rattus norvegicus) (UniProt P06211+Q62986)
[2] = target: T1, Estrogen receptor (Rattus norvegicus); test: Uterotrophic effect in rats at 10 ug/day dose; type: functional, tissue-based; settings: Uterus
[3] = target: T1, Estrogen receptor (Rattus norvegicus); test: Percent uterotrophic effect at 10 ug/day dose compared to estradiol; type: functional
[4] = Dissociation constant was evaluated.; type: functional
Method in brief: (§1)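 Rat uterine cytosol from 19-day-old immature Sabra rats, homogenized at 0 °C in TEG buffer (pH 7.4, 10% glycerol, 0.01 M DTT) and spun to 105000g, diluted to 2 uteri/mL. […] Free ligand removed with 2.5% dextran-coated charcoal. Nonspecific binding taken with 10000-fold excess. KA = KL·A50/([L*]+KL), with free [L*] 10 nM.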

[5] = target: T1, Estrogen receptor (Rattus norvegicus); settings: Uterus
[6] = target: T1, Estrogen receptor (Rattus norvegicus); test: Uterotrophic effect in rats uterine at 500 ug/day dose; type: functional, tissue-based; settings: Uterus
[7] = target: T1, Estrogen receptor (Rattus norvegicus); settings: Uterus; remark: listed apart in the source
[8] = target: T1, Estrogen receptor (Rattus norvegicus); test: Uterotrophic effect in rats uterine at 500 ug/day dose in the presence of 0.2 ug estradiol; type: functional, tissue-based; settings: Uterus
[9] = target: T1, Estrogen receptor (Rattus norvegicus); test: Uterotrophic effect in rats uterine at 100 ug/day dose in the presence of 0.20 ug estradiol; type: functional, tissue-based; settings: Uterus
[10] = target: T1, Estrogen receptor (Rattus norvegicus); test: Uterotrophic effect in rats uterine at 10 ug/day dose in the presence of 0.08 ug estradiol; type: functional, tissue-based; settings: Uterus
[11] = target: T1, Estrogen receptor (Rattus norvegicus); test: Uterotrophic effect in rats uterine at 500 ug/day dose in the presence of 0.10 ug estradiol; type: functional, tissue-based; settings: Uterus
[12] = target: T1, Estrogen receptor (Rattus norvegicus); test: Uterotrophic effect in rats uterine at 100 ug/day dose; type: functional, tissue-based; settings: Uterus
[13] = target: T1, Estrogen receptor (Rattus norvegicus); test: Uterotrophic effect in rats uterine at 100 ug/day dose in the presence of 10 ug estradiol; type: functional, tissue-based; settings: Uterus
[14] = target: T1, Estrogen receptor (Rattus norvegicus); test: Uterotrophic effect in rats uterine at 1 ug/day dose in the presence of 0.08 ug estradiol; type: functional, tissue-based; settings: Uterus
[15] = target: T1, Estrogen receptor (Rattus norvegicus); test: Uterotrophic effect in rats uterine at 100 ug/day dose in the presence of 0.05 ug hexestrol; type: functional, tissue-based; settings: Uterus
[16] = target: T1, Estrogen receptor (Rattus norvegicus); test: Uterotrophic effect in rats uterine at 500 ug/day dose in the presence of 10 ug estradiol; type: functional, tissue-based; settings: Uterus
[17] = target: T1, Estrogen receptor (Rattus norvegicus); test: Uterotrophic effect in rats uterine at 500 ug/day dose in the presence of 0.08 ug estradiol; type: functional, tissue-based; settings: Uterus
[18] = target: T1, Estrogen receptor (Rattus norvegicus); test: Percent uterotrophic effect at 500 ug/day dose compared to estradiol; type: functional
[19] = target: T1, Estrogen receptor (Rattus norvegicus); test: Uterotrophic effect in rats uterine at 50 ug/day dose; type: functional, tissue-based; settings: Uterus
[20] = target: T1, Estrogen receptor (Rattus norvegicus); test: Percent uterotrophic effect at 50 ug/day dose compared to estradiol; type: functional
[21] = target: T1, Estrogen receptor (Rattus norvegicus); test: Uterotrophic effect in rats uterine at 0.01 ug/day dose; type: functional, tissue-based; settings: Uterus
[22] = target: T1, Estrogen receptor (Rattus norvegicus); test: Uterotrophic effect in rats uterine at 0.3 ug/day dose; type: functional, tissue-based; settings: Uterus
[23] = target: T1, Estrogen receptor (Rattus norvegicus); test: Uterotrophic effect in rats at 0.1 ug/day dose; type: functional, tissue-based; settings: Uterus
[24] = target: T1, Estrogen receptor (Rattus norvegicus); settings: Uterus; remark: listed apart in the source
[25] = target: T1, Estrogen receptor (Rattus norvegicus); test: Percent uterotrophic effect at 0.1 ug/day dose compared to estradiol; type: functional
[26] = target: T1, Estrogen receptor (Rattus norvegicus); test: Uterotrophic effect in rats uterine at 0.03 ug/day dose; type: functional, tissue-based; settings: Uterus
[27] = Dissociation constant was evaluated; type: physicochemical
Method in brief: as §1

[28] = target: T1, Estrogen receptor (Rattus norvegicus); test: Percent uterotrophic effect at 100 ug/day dose compared to estradiol; type: functional
[29] = target: T1, Estrogen receptor (Rattus norvegicus); test: Uterotrophic effect in rats uterine at 10 ug/day dose in the presence of 0.16 ug estradiol; type: functional, tissue-based; settings: Uterus
[30] = target: T1, Estrogen receptor (Rattus norvegicus); test: Uterotrophic effect in rats uterine at 10 ug/day dose; type: functional, tissue-based; settings: Uterus
[31] = target: T1, Estrogen receptor (Rattus norvegicus); test: Uterotrophic effect in rats uterine at 1000 ug/day dose in the presence of 0.16 ug estradiol; type: functional, tissue-based; settings: Uterus
[32] = target: T1, Estrogen receptor (Rattus norvegicus); test: Uterotrophic effect in rats uterine at 100 ug/day dose in the presence of 0.5 ug hexestrol; type: functional, tissue-based; settings: Uterus
[33] = target: T1, Estrogen receptor (Rattus norvegicus); test: Uterotrophic effect in rats uterine at 1000 ug/day dose; type: functional, tissue-based; settings: Uterus
[34] = target: T1, Estrogen receptor (Rattus norvegicus); test: Uterotrophic effect in rats uterine at 100 ug/day dose in the presence of 0.1 ug estradiol; type: functional, tissue-based; settings: Uterus

Question: Which A50 [1] does the source give for `CC/C(=C(/c1ccc(O)cc1)c1ccc(F)cc1)c1ccccc1` here?
Answer: The A50 was 670 nM.

Question: What about the Max uterine weight [2] of the same compound?
Answer: Its Max uterine weight is 97 mg.

Question: And the Effect [3]?
Answer: The Effect was 140%.

Question: And the KA [4]?
Answer: The KA was 63 nM.

Question: What does the source list for `CC/C(=C(\c1ccc(N)cc1)c1ccc(OCCN(C)C)cc1)c1ccccc1`?
Answer: Uterine weight [5]: 29.6; Max uterine weight [6]: 54 mg; Uterine weight [6]: 54; Uterine weight [7]: 44; Uterine weight [8]: 62; Uterine weight [9]: 43; Uterine weight [10]: 54.8; Uterine weight [11]: 46; Uterine weight [12]: 50.3; A50 [1]: 20 nM; Uterine weight [13]: 57.1; Uterine weight [14]: 58.2; Uterine weight [15]: 46 and 70.3; Uterine weight [16]: 67.2; Uterine weight [17]: 56.5; Effect [18]: 76%

Question: With `CC/C(=C(\c1ccc(NC(C)=O)cc1)c1ccc(ON(C)C)cc1)c1ccccc1` as the compound, how does the Max uterine weight [19] read?
Answer: Its Max uterine weight is 41.8 mg.

Question: What about the Effect [20] of the same compound?
Answer: Its Effect is 60%.

Question: With `CC/C(=C(/c1ccc(O)cc1)c1ccc(NC(C)=O)cc1)c1ccccc1` as the compound, how does the Max uterine weight [19] read?
Answer: Its Max uterine weight is 65.8 mg.

Question: What about the A50 [1] of the same compound?
Answer: The A50 was 1200 nM.

Question: What about the Effect [20] of the same compound?
Answer: Its Effect is 98%.

Question: Which Uterine weight [5] does the source give for `CC[C@H](c1ccc(O)cc1)[C@@H](CC)c1ccc(O)cc1` here?
Answer: The Uterine weight was 90.2.

Question: And the Uterine weight [21]?
Answer: The Uterine weight was 29.3.

Question: What about the Uterine weight [7] of the same compound?
Answer: Its Uterine weight is 97.3.

Question: What about the Uterine weight [22] of the same compound?
Answer: Its Uterine weight is 94.5.

Question: And the Max uterine weight [23]?
Answer: Its Max uterine weight is 62.6 mg.

Question: What about the Uterine weight [24] of the same compound?
Answer: The Uterine weight was 86.8.

Question: And the Effect [25]?
Answer: Its Effect is 143%.

Question: And the Uterine weight [26]?
Answer: Its Uterine weight is 62.6.

Question: With `CC/C(=C(/CC)c1ccc(O)cc1)c1ccc(O)cc1` [DIETHYLSTILBESTROL] as the compound, how does the KA [27] read?
Answer: The KA was 400 pM.

Question: Which Effect [28] does the source give for `CC/C(=C(\c1ccc(F)cc1)c1ccc(OCCN(C)C)cc1)c1ccccc1` here?
Answer: The Effect was 108%.

Question: What about the Uterine weight [9] of the same compound?
Answer: Its Uterine weight is 73.8.

Question: And the Uterine weight [29]?
Answer: The Uterine weight was 72.2.

Question: And the Max uterine weight [12]?
Answer: The Max uterine weight was 76.4 mg.

Question: And the Uterine weight [12]?
Answer: Its Uterine weight is 76.4.

Question: And the Uterine weight [30]?
Answer: Its Uterine weight is 68.9.

Question: What about the A50 [1] of the same compound?
Answer: The A50 was 5000 nM.

Question: What about the Uterine weight [13] of the same compound?
Answer: The Uterine weight was 80.3.

Question: And the Uterine weight [31]?
Answer: Its Uterine weight is 76.9.

Question: And the Uterine weight [32]?
Answer: Its Uterine weight is 71.2.

Question: And the Uterine weight [15]?
Answer: The Uterine weight was 70.4.

Question: What about the Uterine weight [33] of the same compound?
Answer: The Uterine weight was 85.7.

Question: And the Uterine weight [34]?
Answer: Its Uterine weight is 74.
